From paper PMC10052233 (JACS Au, 2023)
pKd: −log10 of the molar value.

What was measured:
di-Zn-NDM-1 [1] = biological target: T1, di-Zn-NDM-1 (Klebsiella pneumoniae, UniProt C7C422); experiment: 1H-15N TROSY-HSQC and 19F NMR titration of di-Zn-NDM-1 with inhibitors; type: binding; conditions: di-Zn-NDM-1, 298 K
apo-NDM-1 [2] = biological target: T2, apo-NDM-1 (Klebsiella pneumoniae, UniProt C7C422); experiment: 1H-15N TROSY-HSQC and 19F NMR titration of apo-NDM-1 with inhibitors; type: binding; conditions: apo-NDM-1, 298 K
T2 sequence (C7C422 36-270): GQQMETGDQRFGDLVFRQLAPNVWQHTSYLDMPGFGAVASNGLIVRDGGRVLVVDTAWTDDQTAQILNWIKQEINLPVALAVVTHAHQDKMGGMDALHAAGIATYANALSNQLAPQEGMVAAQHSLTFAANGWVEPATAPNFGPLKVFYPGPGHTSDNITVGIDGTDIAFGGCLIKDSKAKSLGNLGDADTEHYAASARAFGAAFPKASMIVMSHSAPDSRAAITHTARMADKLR

di-Zn-NDM-1 [3] = biological target: T1, di-Zn-NDM-1; experiment: 19F NMR titration, dissociation constant with di-Zn-NDM-1; type: binding
Outline: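 NDM-1 (residues 36−270) carrying a C-terminal His6 tag, expressed in E. coli BL21 (DE3) and purified by Ni2+-affinity and size-exclusion chromatography. di-Zn protein, 0.1−0.3 mM, titrated with test compound at ratios chosen so the protein was mostly bound. 19F spectra recorded at each ratio. Kd derived from titration of the residue Y229 signal.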

apo-NDM-1 [4] = biological target: T2, apo-NDM-1; experiment: Thermal stability by circular dichroism, apo-NDM-1; conditions: CD, ellipticity at 208 nm; apo-NDM-1 alone 46.1 °C
di-Zn-NDM-1 [5] = biological target: T1, di-Zn-NDM-1; experiment: Thermal stability by circular dichroism, di-Zn-NDM-1

T1 sequence (C7C422 36-270): as above

Row | Compound | changes of 1H-15N TROSY-HSQC / 19F spectra upon titration (di-Zn-NDM-1 [1]) | changes of 1H-15N TROSY-HSQC / 19F spectra upon titration (apo-NDM-1 [2]) | pKd (di-Zn-NDM-1 [3]) | Tm of ebselen-bound apo-NDM-1 (apo-NDM-1 [4]) [°C] | Tm of ebselen-bound di-Zn-NDM-1 (di-Zn-NDM-1 [5]; CD, ellipticity at 208 nm, di-Zn-NDM-1 alone 53.9 °C) [°C] | Tm lower than that of di-Zn-NDM-1 (di-Zn-NDM-1 [5]; ebselen-bound di-Zn-NDM-1 vs di-Zn-NDM-1)
1 | O[C@@H](CS)[C@@H](O)CS (racemic) [DTT, dithiothreitol] | large chemical shift changes | No changes | 4.52 | – | – | –
2 | OCC(S)CS (stereo not drawn) [2,3-dimercapto-1-propanol] | large chemical shift changes | No changes | 3.15 | – | – | –
3 | CC(CS)C(=O)O (stereo not drawn) [3-mercaptoisobutyric acid] | large chemical shift changes | No changes | – | – | – | –
4 | c1ccc(CN(Cc2ccccn2)Cc2ccccn2)nc1 [TPA, tris-picolylamine] | significant changes | only minute chemical shift changes | – | – | – | –
5 | N[C@@H](C(=O)N[C@@H]1C(=O)N2C(C(=O)O)=C(Cl)CS[C@H]12)c1ccccc1 [cefaclor] | almost all of the cross-peaks in the 2D TROSY-HSQC spectra disappear | almost all of the cross-peaks in the 2D TROSY-HSQC spectra disappear | – | – | – | –
6 | O=C(O)c1cc[c]([Hg][Cl])cc1 [chloromercuribenzoic acid, 4-chloromercuribenzoic acid] | almost all of the cross-peaks in the 2D TROSY-HSQC spectra disappear | almost all of the cross-peaks in the 2D TROSY-HSQC spectra disappear | – | – | – | –
7 | O=C(O)c1cccc(C(=O)O)n1 [dipicolinic acid] | significant changes | only minute chemical shift changes | – | – | – | –
8 | O=c1c2ccccc2[se]n1-c1ccccc1 [ebselen] | almost all of the cross-peaks in the 2D TROSY-HSQC spectra disappear | almost all of the cross-peaks in the 2D TROSY-HSQC spectra disappear | – | 46.1 | 48.4 | about 5.5 °C
9 | c1cnc2c(c1)ccc1cccnc12 [phenanthroline] | significant changes | only minute chemical shift changes | – | – | – | –
10 | O=C(O)CNC(=O)C(CS)Cc1ccccc1 (stereo not drawn) [thiorphan] | large chemical shift changes | No changes | – | – | – | –
11 | CC(S)C(=O)NCC(=O)O (stereo not drawn) [tiopronin] | large chemical shift changes | No changes | 3.92 | – | – | –
12 | colloidal bismuth subcitrate [CBS] | no changes | shifted significantly | – | – | – | –
